Assay results from different studies.
PDE3A: cGMP-inhibited 3',5'-cyclic phosphodiesterase 3A (PDE3A, Homo sapiens, UniProt Q14432)

Structure (SMILES)	target	effect on	action	technique	tested at	inhibition
C#Cc1n[nH]c2c(-c3cn([C@@H](C)c4ccccc4)c(=O)[nH]c3=O)cc(F)cc12	Leucine-rich repeat serine/threonine-protein kinase 2 (LRRK2, Homo sapiens, UniProt Q5S007)	enzyme activity	inhibitor	–	0.1 µM	3.8%
CCN(CC)CCCC[C@H](NC(=O)[C@H](CC(C)C)NC(=O)[C@H](C)NC(=O)[C@H](Cc1ccccc1)NC(=O)c1ccc(C(C)(C)C)cc1)C(=O)N[C@@H](CO)C(=O)OC	5-hydroxytryptamine receptor 1A (HTR1A, Homo sapiens, UniProt P08908)	ligand displacement	–	radioligand	10 µM	19%
Cn1cc(-c2cccc(N3CCc4c(sc5c4CC(C)(C)C5)C3=O)c2CO)cc(Nc2ccncn2)c1=O	Leucine-rich repeat serine/threonine-protein kinase 2 (LRRK2, Homo sapiens, UniProt Q5S007, G2019S)	enzyme activity	inhibitor	–	1 µM	-15%
C[C@H](C(=O)N[C@H]1COc2ccccc2[C@@H]1S(C)(=O)=O)c1ccc(F)cc1	PDE3A	cell-free assay	inhibitor	–	10 µM	-9%
C#Cc1n[nH]c2c(-c3cn([C@@H](C)c4ccccn4)c(=O)[nH]c3=O)cc(F)cc12	Mitogen-activated protein kinase 14 (MAPK14, Homo sapiens, UniProt Q16539)	enzyme activity	inhibitor	–	0.1 µM	4%
Cn1cc(-c2cc(F)cc(N3CCn4c(cc5c4CCCC5)C3=O)c2CO)cc(Nc2ccc(N3CCN(C4COC4)CC3)cn2)c1=O	Serine/threonine-protein kinase PAK 3 (PAK3, Homo sapiens, UniProt O75914)	enzyme activity	inhibitor	–	0.1 µM	16%
c1ccc(C(NCCNC(c2ccccc2)c2ccccc2)c2ccccc2)cc1	PDE3A	cell-free assay	inhibitor	–	10 µM	0%
Clc1ccc2c(C3CCN(CCc4c[nH]c5ccccc45)CC3)c[nH]c2c1	PDE3A	enzyme activity	inhibitor	–	10 µM	-1%
CN(CCN1CCC(OC(=O)Nc2ccccc2-c2ccccc2)CC1)C(=O)c1ccc(CN2CCC(C(N)=O)CC2)cc1	Nociceptin receptor (OPRL1, Homo sapiens, UniProt P41146)	ligand displacement	–	radioligand	1 µM	0%
COc1cc(Nc2ncc(F)c(Nc3ccc4c(n3)NC(=O)C(C)(C)O4)n2)cc(OC)c1OC	Eukaryotic translation initiation factor 2-alpha kinase 1 (EIF2AK1, Homo sapiens, UniProt Q9BQI3)	binding	–	competition with immobilised ligand	10 µM	38%
O=C(Nc1cccnn1)N1CCN([C@@H]2CCOc3cc(C(F)(F)F)ccc32)CC1	Alpha-2C adrenergic receptor (ADRA2C, Homo sapiens, UniProt P18825)	cell-free assay	–	–	20 µM	23%
C[C@@H]1CCCN1CCCCOc1ccc2occc(=O)c2c1	Bile salt-activated lipase (Homo sapiens, UniProt P19835)	enzyme activity	inhibitor	fluorescence	10 µM	6%
CCOC(=O)c1ccc(OC(=O)CCCCCNC(=N)N)cc1	Ataxin-3 (ATXN3, Homo sapiens, UniProt P54252)	enzyme activity	inhibitor	–	10 µM	3%
